Results from ChEMBL document CHEMBL4346670, “Discovery of Novel Janus Kinase (JAK) and Histone Deacetylase (HDAC) Dual Inhibitors for the Treatment of Hematological Malignancies” (J Med Chem, 2019).

Experiments:
[1] = target: Tyrosine-protein kinase JAK1 (Homo sapiens, UniProt P23458); test: Inhibition of recombinant human JAK1 using Ulight-CAGAGAIETDKEYYTVKD as substrate measured after 60 mins by LANCE assay
How it was run: (§1)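 Human recombinant JAK enzyme assays run by a contract lab. IC50 was taken from a non-linear curve fit, with all parameters allowed to float. Assays were run in replicate (n>2) and reported as mean ± SD.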

[2] = target: T1, Protein deacetylase HDAC6 (Homo sapiens, UniProt Q9UBN7); test: Inhibition of HDAC6 (unknown origin) using Boc-Lys(acetyl)-AMC as substrate preincubated for 5 mins followed by substrate addition and measured after 30 mins by fluorescence assay
T1 sequence (Q9UBN7 whole entry): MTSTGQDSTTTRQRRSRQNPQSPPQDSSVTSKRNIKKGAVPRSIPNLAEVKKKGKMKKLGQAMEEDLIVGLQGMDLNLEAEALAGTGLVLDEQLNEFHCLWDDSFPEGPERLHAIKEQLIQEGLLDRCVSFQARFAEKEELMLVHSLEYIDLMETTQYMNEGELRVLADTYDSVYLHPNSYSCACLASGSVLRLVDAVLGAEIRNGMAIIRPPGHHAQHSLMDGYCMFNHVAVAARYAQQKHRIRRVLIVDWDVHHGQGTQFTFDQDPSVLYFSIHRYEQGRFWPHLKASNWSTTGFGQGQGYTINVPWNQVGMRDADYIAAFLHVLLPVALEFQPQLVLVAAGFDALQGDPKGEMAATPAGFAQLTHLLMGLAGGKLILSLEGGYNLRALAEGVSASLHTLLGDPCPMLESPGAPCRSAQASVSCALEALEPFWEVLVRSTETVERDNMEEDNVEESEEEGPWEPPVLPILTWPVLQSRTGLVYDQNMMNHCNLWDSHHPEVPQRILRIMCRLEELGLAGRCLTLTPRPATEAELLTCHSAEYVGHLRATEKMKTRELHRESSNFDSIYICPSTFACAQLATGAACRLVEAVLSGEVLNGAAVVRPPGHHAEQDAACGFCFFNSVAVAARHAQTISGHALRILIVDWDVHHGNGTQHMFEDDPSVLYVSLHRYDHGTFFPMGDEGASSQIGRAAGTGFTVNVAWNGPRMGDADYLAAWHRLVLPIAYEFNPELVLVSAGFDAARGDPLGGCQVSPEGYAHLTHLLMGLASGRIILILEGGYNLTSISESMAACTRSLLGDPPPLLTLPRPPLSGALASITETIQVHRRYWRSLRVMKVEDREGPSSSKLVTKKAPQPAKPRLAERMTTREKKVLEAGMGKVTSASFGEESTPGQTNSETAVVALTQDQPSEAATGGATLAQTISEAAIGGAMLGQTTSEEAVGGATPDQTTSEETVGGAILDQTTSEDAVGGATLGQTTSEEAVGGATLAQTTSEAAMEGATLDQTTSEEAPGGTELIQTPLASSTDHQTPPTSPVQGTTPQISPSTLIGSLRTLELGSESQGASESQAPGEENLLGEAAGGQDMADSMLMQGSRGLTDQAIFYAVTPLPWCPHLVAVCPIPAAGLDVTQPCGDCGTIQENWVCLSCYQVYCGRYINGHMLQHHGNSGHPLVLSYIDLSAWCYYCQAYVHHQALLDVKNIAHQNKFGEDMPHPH

[3] = target: Non-receptor tyrosine-protein kinase TYK2 (Homo sapiens, UniProt P29597); test: Inhibition of recombinant human TYK2 using Ulight-CAGAGAIETDKEYYTVKD as substrate measured after 60 mins by LANCE assay; how it was run: as §1
Non-receptor tyrosine-protein kinase TYK2, sequence (P29597 whole entry): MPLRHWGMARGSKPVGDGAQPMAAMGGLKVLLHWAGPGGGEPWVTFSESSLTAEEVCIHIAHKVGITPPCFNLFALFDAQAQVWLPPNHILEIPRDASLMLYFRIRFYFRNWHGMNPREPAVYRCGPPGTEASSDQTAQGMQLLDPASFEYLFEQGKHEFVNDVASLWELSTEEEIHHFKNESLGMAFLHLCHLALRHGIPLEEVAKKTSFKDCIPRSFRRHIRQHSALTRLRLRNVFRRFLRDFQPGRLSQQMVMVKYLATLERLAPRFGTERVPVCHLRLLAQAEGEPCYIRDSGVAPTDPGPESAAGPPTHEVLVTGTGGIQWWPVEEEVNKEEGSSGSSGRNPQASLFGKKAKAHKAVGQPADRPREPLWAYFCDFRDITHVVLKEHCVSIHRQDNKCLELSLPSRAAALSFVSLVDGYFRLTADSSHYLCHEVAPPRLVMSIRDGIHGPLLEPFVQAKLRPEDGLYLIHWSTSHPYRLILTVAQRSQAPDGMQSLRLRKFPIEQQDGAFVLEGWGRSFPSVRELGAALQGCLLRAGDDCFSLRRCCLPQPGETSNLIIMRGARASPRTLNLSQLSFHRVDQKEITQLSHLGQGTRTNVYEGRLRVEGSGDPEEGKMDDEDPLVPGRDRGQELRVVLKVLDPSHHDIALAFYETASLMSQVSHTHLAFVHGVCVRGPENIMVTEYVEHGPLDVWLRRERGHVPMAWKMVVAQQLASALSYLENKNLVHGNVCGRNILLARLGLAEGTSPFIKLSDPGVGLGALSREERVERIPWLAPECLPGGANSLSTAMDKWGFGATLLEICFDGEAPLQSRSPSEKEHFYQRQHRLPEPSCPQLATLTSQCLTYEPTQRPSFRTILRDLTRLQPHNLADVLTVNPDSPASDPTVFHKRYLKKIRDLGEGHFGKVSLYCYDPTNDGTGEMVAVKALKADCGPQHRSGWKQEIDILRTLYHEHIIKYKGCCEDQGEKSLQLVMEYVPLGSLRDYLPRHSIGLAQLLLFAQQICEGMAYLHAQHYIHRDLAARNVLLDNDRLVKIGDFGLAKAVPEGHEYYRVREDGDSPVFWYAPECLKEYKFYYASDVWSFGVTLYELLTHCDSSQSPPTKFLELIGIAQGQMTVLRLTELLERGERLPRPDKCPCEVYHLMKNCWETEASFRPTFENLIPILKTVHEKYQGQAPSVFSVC

[4] = system: K562; test: Induction of apoptosis in human K562 cells assessed as viable cells at 1 uM after 24 hrs by Annexin-V/propidium iodide staining-based flow cytometric analysis (reference value: 85.7%); format: functional; conditions: Homo sapiens, K562, 24 h; read-out: Activity
[5] = target: Histone deacetylase; test: Inhibition of HDAC in human HeLa nuclear extract using Boc-Lys(acetyl)-AMC as substrate preincubated for 5 mins followed by substrate addition and measured after 30 mins by fluorescence assay; format: cell-based
[6] = system: HEL; test: Antiproliferative activity against HEL cells harboring JAK2 V617F mutant assessed as reduction in cell viability after 48 hrs by MTT assay; format: functional, cell-based; conditions: Homo sapiens
[7] = target: Tyrosine-protein kinase JAK2 (Homo sapiens, UniProt O60674); test: Inhibition of recombinant human JAK2 using Ulight-CAGAGAIETDKEYYTVKD as substrate measured after 60 mins by LANCE assay
Tyrosine-protein kinase JAK2, sequence (O60674 whole entry): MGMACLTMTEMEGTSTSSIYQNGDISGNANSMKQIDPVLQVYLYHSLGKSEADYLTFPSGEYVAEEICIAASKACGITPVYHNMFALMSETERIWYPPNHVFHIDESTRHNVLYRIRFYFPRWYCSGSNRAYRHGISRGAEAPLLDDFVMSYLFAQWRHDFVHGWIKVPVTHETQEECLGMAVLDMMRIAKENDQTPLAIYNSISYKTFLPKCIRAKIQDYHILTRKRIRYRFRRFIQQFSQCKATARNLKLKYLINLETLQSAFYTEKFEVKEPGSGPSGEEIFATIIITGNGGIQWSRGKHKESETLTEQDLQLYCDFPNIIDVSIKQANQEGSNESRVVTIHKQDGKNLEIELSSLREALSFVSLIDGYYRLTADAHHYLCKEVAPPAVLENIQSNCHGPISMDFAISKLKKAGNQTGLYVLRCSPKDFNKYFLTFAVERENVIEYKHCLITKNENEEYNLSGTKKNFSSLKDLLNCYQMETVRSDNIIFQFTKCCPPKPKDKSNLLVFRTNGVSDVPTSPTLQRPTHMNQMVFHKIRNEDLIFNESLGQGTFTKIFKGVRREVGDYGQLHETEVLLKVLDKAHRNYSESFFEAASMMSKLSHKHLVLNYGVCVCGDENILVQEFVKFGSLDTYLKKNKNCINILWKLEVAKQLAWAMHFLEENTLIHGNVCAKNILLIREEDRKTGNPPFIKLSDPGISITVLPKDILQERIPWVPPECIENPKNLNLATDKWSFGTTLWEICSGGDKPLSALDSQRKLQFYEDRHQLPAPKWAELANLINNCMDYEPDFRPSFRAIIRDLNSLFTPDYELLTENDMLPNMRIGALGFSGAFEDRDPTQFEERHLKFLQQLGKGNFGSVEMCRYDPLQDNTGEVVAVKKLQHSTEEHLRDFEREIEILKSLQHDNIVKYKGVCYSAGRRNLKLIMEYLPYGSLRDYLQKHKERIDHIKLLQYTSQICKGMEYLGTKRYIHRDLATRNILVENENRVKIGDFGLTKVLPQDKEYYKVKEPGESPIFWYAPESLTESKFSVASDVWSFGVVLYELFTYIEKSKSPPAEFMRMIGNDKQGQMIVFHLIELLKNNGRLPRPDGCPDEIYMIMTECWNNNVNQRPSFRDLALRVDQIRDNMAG

[8] = system: HEL; test: Induction of apoptosis in HEL cells assessed as early apoptotic cells at 1 uM after 24 hrs by Annexin-V/propidium iodide staining-based flow cytometric analysis (reference value: 12.5%); format: functional, Homo sapiens

Tyrosine-protein kinase JAK1, sequence (P23458 whole entry): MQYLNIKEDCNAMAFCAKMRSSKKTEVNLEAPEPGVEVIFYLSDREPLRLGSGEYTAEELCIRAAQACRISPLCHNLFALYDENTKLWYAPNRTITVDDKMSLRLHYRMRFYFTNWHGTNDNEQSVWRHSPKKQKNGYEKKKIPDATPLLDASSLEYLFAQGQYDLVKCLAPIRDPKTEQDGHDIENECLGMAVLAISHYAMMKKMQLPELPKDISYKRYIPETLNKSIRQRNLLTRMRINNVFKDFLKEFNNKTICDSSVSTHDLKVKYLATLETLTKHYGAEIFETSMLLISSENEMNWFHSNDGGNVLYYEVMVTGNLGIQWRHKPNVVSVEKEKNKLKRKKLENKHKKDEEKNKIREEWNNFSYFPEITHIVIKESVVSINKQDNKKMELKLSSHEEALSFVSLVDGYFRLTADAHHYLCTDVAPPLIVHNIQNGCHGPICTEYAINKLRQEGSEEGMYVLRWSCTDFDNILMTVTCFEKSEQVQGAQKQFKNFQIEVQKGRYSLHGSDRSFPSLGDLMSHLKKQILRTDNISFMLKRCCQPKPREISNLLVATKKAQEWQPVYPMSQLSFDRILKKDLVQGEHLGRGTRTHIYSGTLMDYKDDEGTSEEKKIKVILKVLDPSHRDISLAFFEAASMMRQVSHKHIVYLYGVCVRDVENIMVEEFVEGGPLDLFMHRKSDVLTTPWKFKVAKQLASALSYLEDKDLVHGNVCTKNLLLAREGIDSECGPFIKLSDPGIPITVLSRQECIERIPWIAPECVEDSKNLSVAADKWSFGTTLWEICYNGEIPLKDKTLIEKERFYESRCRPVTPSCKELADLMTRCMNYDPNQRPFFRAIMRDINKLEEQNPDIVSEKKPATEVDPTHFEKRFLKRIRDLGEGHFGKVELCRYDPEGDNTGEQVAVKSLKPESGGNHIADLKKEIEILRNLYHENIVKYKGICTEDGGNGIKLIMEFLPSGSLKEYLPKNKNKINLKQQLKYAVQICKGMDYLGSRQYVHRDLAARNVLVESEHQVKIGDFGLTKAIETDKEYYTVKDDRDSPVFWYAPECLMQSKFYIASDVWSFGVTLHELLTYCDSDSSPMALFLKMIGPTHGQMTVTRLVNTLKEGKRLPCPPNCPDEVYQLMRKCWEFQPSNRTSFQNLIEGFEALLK

Question: Which results are given for O=C(CCCCCn1cc(Nc2ncc(Cl)c(Nc3ccc(Cl)cc3)n2)cn1)NO?
Answer: IC50 [1]: 4.8 nM; IC50 [2]: 14 nM; IC50 [3]: 49 nM; viability at 1 µM [4]: 17.6%; IC50 [5]: 2 nM; IC50 [6]: 90 nM; IC50 [7]: 4 nM; Activity [8]: 27.8%

Question: Which results are given for O=C(CCCCCCn1cc(Nc2ncc(Cl)c(Nc3cccc(Cl)c3)n2)cn1)NO?
Answer: IC50 [1]: 15 nM; IC50 [2]: 41 nM; IC50 [3]: 67 nM; viability at 1 µM [4]: 53.6%; IC50 [5]: 20 nM; IC50 [6]: 140 nM; IC50 [7]: 10 nM; Activity [8]: 22.8%
